The nature of data set [1]: Intrinsic clearance in human liver microsomes assessed per mg protein in presence of NADPH by LC-MS/MS analysis. It counts as ADME, microsome. The note with it: read-out: CLH. In general terms: Liver microsomes are vesicles of endoplasmic reticulum, rich in cytochrome P450 enzymes.
Data set [2] relates to Mus musculus. The data set can be described thus: Protection against TNFalpha-induced thymus damage in C57BL/6J mouse assessed as reduction in immune cell infiltration at 0.3 to 3 mg/kg, ip pretreated for 17 mins followed by TNFalpha injection and subsequent compound treatment once in every 12 hrs measured 24 hrs post TNFalpha injection by hematoxylin and eosin staining based assay. It is filed as functional, organism-based. The gist of the method: (§1)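 Mice given mTNFα IV; compound 0.3, 1, 3 mg/kg IP 17 min before and every 12 h. Killed 24 h post-TNFα. Organs fixed 24 h in 10% neutral buffered formalin, paraffin-embedded, 5-μm sections, H&E stained; ×200, at least three mice each.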

Data set [3] has as its system Mus musculus. The data set can be described thus: Protection against TNFalpha-induced mortality in C57BL/6J mouse assessed as survival rate at 3 mg/kg, ip pretreated for 17 mins followed by TNFalpha injection and subsequent compound treatment once in every 12 hrs measured every 30 mins up to 60 hrs post TNFalpha injection during compound dosing (reference value: 50%). It is filed as functional.

Data set [4] is described as follows: Apparent permeability from apical to basolateral side in MDCK cells harboring MDR1. It counts as ADME, cell-based, Canis lupus familiaris. The settings on record: dog. The gist of the method:
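Permeability measured in MDCK-MDR1 cell monolayers in both directions, apical-to-basolateral and basolateral-to-apical; efflux ratio derived from the two Papp values.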

Data set [5] concerns the target Receptor-interacting serine/threonine-protein kinase 3 (Homo sapiens) (UniProt Q9Y572). The data set can be described thus: Inhibition of TNFalpha/z-VAD-FMK-induced RIP3 phosphorylation at Ser-227 residue in human HT-29 cells by Western blot method. It counts as cell-based.
Data set [6] concerns the target Voltage-gated inwardly rectifying potassium channel KCNH2 (Homo sapiens, UniProt Q12809). The data set can be described thus: Inhibition of human ERG at 30 uM by manual patch clamp method. The gist of the method:
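Manual patch clamp on hERG channel, tested up to 30 μM.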
For orientation: Patch clamp records ionic current or voltage across a cell membrane.

In data set [7] the test system is Mus musculus. In words: Protection against TNFalpha-induced mortality in ip dosed C57BL/6J mouse assessed as increase in survival rate administered as single dose 17 mins before TNFalpha injection measured every 30 mins up to 60 hrs post TNFalpha injection. It is filed as functional, organism-based. The gist of the method: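 C57BL/6 mice, 6-8 weeks, ~20 g, randomized (n = 6~10). Given 5.5 μg mTNFα (~0.25 mg/kg) IV in endotoxin-free PBS, 0.2 mL. Compound IP 17 min before TNFα: either once at 6 mg/kg or […], 1, 3 mg/kg then every 12 h; vehicle controls. Survival checked every 30 min to 60 h.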

For data set [8], the system named is Mus musculus. In words: Protection against TNFalpha-induced pancreas damage in C57BL/6J mouse at 0.3 to 3 mg/kg, ip pretreated for 17 mins followed by TNFalpha injection and subsequent compound treatment once in every 12 hrs measured 24 hrs post TNFalpha injection by hematoxylin and eosin staining based assay. It counts as functional, organism-based. The gist of the method:
as §1

Calls of active or inactive are those of the source. The calls are words filed in the database; no cut-off is given here.

Sequence of Voltage-gated inwardly rectifying potassium channel KCNH2 (Q12809 whole entry): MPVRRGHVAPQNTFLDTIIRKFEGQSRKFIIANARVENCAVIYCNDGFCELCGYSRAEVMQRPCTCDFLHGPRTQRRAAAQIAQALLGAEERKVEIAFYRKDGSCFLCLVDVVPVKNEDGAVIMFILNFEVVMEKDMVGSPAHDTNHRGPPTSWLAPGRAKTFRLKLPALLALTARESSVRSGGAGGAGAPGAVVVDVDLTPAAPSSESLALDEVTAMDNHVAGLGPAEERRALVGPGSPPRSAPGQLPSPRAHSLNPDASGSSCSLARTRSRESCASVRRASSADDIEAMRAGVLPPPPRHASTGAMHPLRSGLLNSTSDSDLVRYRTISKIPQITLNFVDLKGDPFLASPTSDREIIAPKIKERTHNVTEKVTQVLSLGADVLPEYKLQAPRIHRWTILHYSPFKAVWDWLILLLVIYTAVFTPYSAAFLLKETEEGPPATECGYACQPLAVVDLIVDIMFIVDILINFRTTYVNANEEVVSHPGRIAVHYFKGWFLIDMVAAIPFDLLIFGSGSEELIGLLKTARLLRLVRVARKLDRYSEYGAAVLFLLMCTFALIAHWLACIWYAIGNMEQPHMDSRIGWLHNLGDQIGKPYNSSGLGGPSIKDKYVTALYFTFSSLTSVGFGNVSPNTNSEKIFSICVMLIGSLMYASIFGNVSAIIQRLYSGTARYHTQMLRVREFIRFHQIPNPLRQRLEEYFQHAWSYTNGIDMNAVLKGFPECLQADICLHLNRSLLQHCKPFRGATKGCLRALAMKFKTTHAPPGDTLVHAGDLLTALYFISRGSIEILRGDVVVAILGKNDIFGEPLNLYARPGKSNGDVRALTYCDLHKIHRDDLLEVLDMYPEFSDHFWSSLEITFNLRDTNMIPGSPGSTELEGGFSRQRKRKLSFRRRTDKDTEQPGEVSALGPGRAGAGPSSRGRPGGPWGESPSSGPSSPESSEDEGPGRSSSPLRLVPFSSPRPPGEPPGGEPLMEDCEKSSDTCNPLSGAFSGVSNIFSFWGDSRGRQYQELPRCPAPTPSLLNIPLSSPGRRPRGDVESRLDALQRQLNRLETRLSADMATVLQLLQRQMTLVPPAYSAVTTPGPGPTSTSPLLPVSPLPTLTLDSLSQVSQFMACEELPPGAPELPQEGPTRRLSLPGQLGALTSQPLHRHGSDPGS
Sequence of Receptor-interacting serine/threonine-protein kinase 3 (Homo sapiens) (Q9Y572 whole entry, looked up): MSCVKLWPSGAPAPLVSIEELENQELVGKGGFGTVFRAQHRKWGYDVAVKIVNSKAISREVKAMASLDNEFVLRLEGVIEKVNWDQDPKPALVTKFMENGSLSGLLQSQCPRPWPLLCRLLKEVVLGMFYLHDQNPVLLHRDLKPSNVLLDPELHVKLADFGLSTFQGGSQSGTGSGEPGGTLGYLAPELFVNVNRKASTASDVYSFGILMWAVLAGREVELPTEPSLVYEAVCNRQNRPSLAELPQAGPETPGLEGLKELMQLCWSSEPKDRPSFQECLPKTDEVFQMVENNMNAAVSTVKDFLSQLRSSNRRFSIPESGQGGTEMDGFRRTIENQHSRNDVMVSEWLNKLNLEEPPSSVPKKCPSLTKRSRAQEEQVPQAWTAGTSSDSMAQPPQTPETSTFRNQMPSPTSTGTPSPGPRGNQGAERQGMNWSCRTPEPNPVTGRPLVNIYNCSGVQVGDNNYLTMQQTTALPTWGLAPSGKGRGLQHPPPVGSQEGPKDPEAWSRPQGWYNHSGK

By Papp A→B is commonly meant the apparent permeability from the apical to the basolateral side of a cell layer. On to `CCC(C)(C)C(=O)N(O)Cc1ccccc1`, for which, in data set [1], the microsomal CLint was 5.4 µL/min/mg. For the same molecule, the outcome in the data set on Mus musculus [2] and with Mus musculus [8] was Active. Moreover, in the data set with Mus musculus [3], the survival at 3 mg/kg amounted to 100%. The Papp A→B in data set [4] is > 30 ×10⁻⁶ cm/s. Besides, the inhibition entry in data set [5] is “Active”. The “inhibition (INH)” value in data set [6] is reported as “Not Active”. For the same molecule, the Activity result in the data set on Mus musculus [7] was “Dose-dependent effect”.
